Experimental data published in ChEMBL document CHEMBL1133470, “Synthesis and antiviral activity of oxaselenolane nucleosides” (J Med Chem, 2000).

How the values were obtained:
[1] = In vitro cytotoxicity against PBM cells; assay type: functional, cell-based, Homo sapiens
CCRF-CEM [2] = assay: In vitro cytotoxicity againstCEM cells; assay type: functional, cell-based; details: Homo sapiens
Vero [3] = assay: (§1) In vitro cytotoxicity against Vero cells; assay type: functional, cell-based; details: Chlorocebus sabaeus
Hepatitis B virus = assay: Antiviral activity against Hepatitis B virus (HBV) in 2.2.15 cells; assay type: functional, organism-based; details: HepG2 2.2.15
[4] = test system: Human immunodeficiency virus 1; assay: Antiviral activity against Immunodeficiency virus type-1 (HIV-1) in peripheral blood mononuclear cells; assay type: functional, organism-based
How it was run: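 HIV-1 infection of human peripheral blood mononuclear (PBM) cells; EC50 reported in µM.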

Vero [5] = assay: as §1; assay type: functional, cell-based, Chlorocebus sabaeus
CCRF-CEM [6] = assay: In vitro cytotoxicity against CEM cells; assay type: functional, cell-based, Homo sapiens
[7] = Fold increase expressed as ratio of EC90 from M184V virus to that from xxBRU virus; assay type: functional
[8] = test system: Human immunodeficiency virus 1; assay: (§2) Anti HIV activity against cloned FTC/3TC-resistant mutant M184V HIV-1; assay type: functional
[9] = test system: Human immunodeficiency virus 1; assay: (§3) Anti HIV activity against cloned FTC-sensitive mutant xxBRU HIV-1; assay type: functional, organism-based
[10] = Fold increase expressed as ratio of EC50 from M184V virus to that from xxBRU virus; assay type: functional
[11] = test system: Human immunodeficiency virus 1; assay: as §2; assay type: functional, organism-based
[12] = test system: Human immunodeficiency virus 1; assay: as §3; assay type: functional

## O=c1ccn([C@H]2C[Se][C@@H](CO)O2)c(=O)[nH]1
[1]; Homo sapiens, PBMC
  IC50: > 100 µM
CCRF-CEM [2]
  IC50: > 100 µM
Vero [3]
  IC50: > 100 µM
Hepatitis B virus
  EC50: > 10 µM
[4]; Human immunodeficiency virus 1
  EC50: > 100 µM

## O=c1ccn([C@@H]2C[Se][C@@H](CO)O2)c(=O)[nH]1
[1]; Homo sapiens, PBMC
  IC50: > 100 µM
Hepatitis B virus
  EC50: > 10 µM
[4]; Human immunodeficiency virus 1
  EC50: 101 µM
Vero [5]; Chlorocebus sabaeus, Vero
  IC50: > 100 µM
CCRF-CEM [6]; Homo sapiens, CCRF-CEM
  IC50: > 100 µM

## Nc1nc(=O)n([C@@H]2C[Se][C@@H](CO)O2)cc1F (stereo in doubt; 10d)
Hepatitis B virus
  EC50: > 10 µM
[4]
  EC50: 57.1 µM

## Nc1nc(=O)n([C@H]2C[Se][C@@H](CO)O2)cc1F (stereo in doubt; (+))
[4]
  EC50: 41.9 µM

## Nc1nc(O)c2ncn([C@H]3C[Se][C@@H](CO)O3)c2n1
[1]; Homo sapiens, PBMC
  IC50: > 100 µM
Hepatitis B virus
  EC50: > 10 µM
[4]; Human immunodeficiency virus 1
  EC50: 28.9 µM
Vero [5]; Chlorocebus sabaeus, Vero
  IC50: > 100 µM
CCRF-CEM [6]; Homo sapiens, CCRF-CEM
  IC50: > 100 µM

## Nc1nc(=O)n([C@@H]2C[Se][C@@H](CO)O2)cc1F (stereo in doubt; (-))
[1]; Homo sapiens, PBMC
  IC50: > 100 µM
[4]
  EC50: 6.4 µM
Vero [5]; Chlorocebus sabaeus, Vero
  IC50: > 100 µM
CCRF-CEM [6]; Homo sapiens, CCRF-CEM
  IC50: > 100 µM

## Nc1ccn([C@H]2C[Se][C@@H](CO)O2)c(=O)n1 (stereo in doubt; (-))
[7]
  FI: >53
[8]
  EC90: > 50 µM
[9]
  EC50: 0.11 µM
[4]
  EC50: 0.9 µM
[10]
  FI: >455
[11]
  EC50: > 50 µM
[12]
  EC90: 0.95 µM

## Cc1cn([C@H]2C[Se][C@@H](CO)O2)c(=O)[nH]c1=O
[1]; Homo sapiens, PBMC
  IC50: > 100 µM
Hepatitis B virus
  EC50: > 10 µM
[4]; Human immunodeficiency virus 1
  EC50: > 10 µM
Vero [5]; Chlorocebus sabaeus, Vero
  IC50: > 100 µM
CCRF-CEM [6]; Homo sapiens, CCRF-CEM
  IC50: > 100 µM

## Nc1ccn([C@@H]2C[Se][C@@H](CO)O2)c(=O)n1
[1]; Homo sapiens, PBMC
  IC50: > 100 µM
[4]; Human immunodeficiency virus 1
  EC50: > 100 µM
Vero [5]; Chlorocebus sabaeus, Vero
  IC50: > 100 µM
CCRF-CEM [6]; Homo sapiens, CCRF-CEM
  IC50: > 100 µM

## Cc1cn([C@@H]2C[Se][C@@H](CO)O2)c(=O)[nH]c1=O
[1]; Homo sapiens, PBMC
  IC50: > 100 µM
Hepatitis B virus
  EC50: > 10 µM
[4]; Human immunodeficiency virus 1
  EC50: > 100 µM
Vero [5]; Chlorocebus sabaeus, Vero
  IC50: > 100 µM
CCRF-CEM [6]; Homo sapiens, CCRF-CEM
  IC50: > 100 µM

## Nc1ncnc2c1ncn2[C@H]1C[Se][C@@H](CO)O1
[1]; Homo sapiens, PBMC
  IC50: > 100 µM
Hepatitis B virus
  EC50: > 10 µM
[4]; Human immunodeficiency virus 1
  EC50: > 50 µM
Vero [5]; Chlorocebus sabaeus, Vero
  IC50: > 100 µM
CCRF-CEM [6]; Homo sapiens, CCRF-CEM
  IC50: > 100 µM

## Nc1ccn([C@H]2C[Se][C@@H](CO)O2)c(=O)n1 (stereo in doubt; 9c)
[1]; Homo sapiens, PBMC
  IC50: > 100 µM
[7]
  FI: 49
Hepatitis B virus
  EC50: 1.2 µM
[8]
  EC90: 337 µM
[9]
  EC50: 1.84 µM
[4]
  EC50: 2.7 µM
[10]
  FI: 59
Vero [5]; Chlorocebus sabaeus, Vero
  IC50: > 100 µM
CCRF-CEM [6]; Homo sapiens, CCRF-CEM
  IC50: > 100 µM
[11]
  EC50: 108 µM
[12]
  EC90: 6.9 µM

## OC[C@H]1O[C@H](n2cnc3c(O)ncnc32)C[Se]1
[1]; Homo sapiens, PBMC
  IC50: > 100 µM
Hepatitis B virus
  EC50: > 10 µM
[4]; Human immunodeficiency virus 1
  EC50: > 100 µM
Vero [5]; Chlorocebus sabaeus, Vero
  IC50: > 100 µM
CCRF-CEM [6]; Homo sapiens, CCRF-CEM
  IC50: > 100 µM

## Nc1nc(=O)n([C@H]2C[Se][C@@H](CO)O2)cc1F (stereo in doubt; (-))
[4]
  EC50: 0.2 µM

## Nc1ccn([C@H]2C[Se][C@@H](CO)O2)c(=O)n1 (stereo in doubt; (+))
[1]; pbm
  IC50: 100 µM
[7]
  FI: >1
[8]
  EC90: 50 µM
[9]
  EC50: 8.62 µM
[4]
  EC50: 3.4 µM
[10]
  FI: >6
Vero [5]; vero
  IC50: 100 µM
CCRF-CEM [6]; ccrf-cem
  IC50: 100 µM
[11]
  EC50: 50 µM
[12]
  EC90: 35.1 µM

## Nc1nc(O)c2ncn([C@@H]3C[Se][C@@H](CO)O3)c2n1
[1]; Homo sapiens, PBMC
  IC50: > 100 µM
Hepatitis B virus
  EC50: > 10 µM
[4]; Human immunodeficiency virus 1
  EC50: > 100 µM
Vero [5]; Chlorocebus sabaeus, Vero
  IC50: > 100 µM
CCRF-CEM [6]; Homo sapiens, CCRF-CEM
  IC50: > 100 µM

## OC[C@H]1O[C@@H](n2cnc3c(O)ncnc32)C[Se]1
[1]; Homo sapiens, PBMC
  IC50: > 100 µM
Hepatitis B virus
  EC50: > 10 µM
[4]; Human immunodeficiency virus 1
  EC50: > 100 µM
Vero [5]; Chlorocebus sabaeus, Vero
  IC50: > 100 µM
CCRF-CEM [6]; Homo sapiens, CCRF-CEM
  IC50: > 100 µM

## Nc1nc(=O)n([C@@H]2C[Se][C@@H](CO)O2)cc1F (stereo in doubt; (+))
[4]
  EC50: 95.3 µM

## Nc1ccn([C@@H]2CS[C@H](CO)O2)c(=O)n1 [LAMIVUDINE]
[1]; Homo sapiens, PBMC
  IC50: > 100 µM
Hepatitis B virus
  EC50: 0.008 µM
[4]; Human immunodeficiency virus 1
  EC50: 0.07 µM
Vero [5]; Chlorocebus sabaeus, Vero
  IC50: > 100 µM
CCRF-CEM [6]; Homo sapiens, CCRF-CEM
  IC50: > 100 µM

## Nc1ncnc2c1ncn2[C@@H]1C[Se][C@@H](CO)O1
[1]; Homo sapiens, PBMC
  IC50: > 100 µM
Hepatitis B virus
  EC50: > 10 µM
[4]; Human immunodeficiency virus 1
  EC50: > 100 µM
Vero [5]; Chlorocebus sabaeus, Vero
  IC50: > 100 µM
CCRF-CEM [6]; Homo sapiens, CCRF-CEM
  IC50: > 100 µM

## Nc1nc(=O)n([C@H]2C[Se][C@@H](CO)O2)cc1F (racemic)
[1]; Homo sapiens, PBMC
  IC50: > 100 µM
Hepatitis B virus
  EC50: 1.2 µM
[4]
  EC50: 0.73 µM
Vero [5]; Chlorocebus sabaeus, Vero
  IC50: > 100 µM
CCRF-CEM [6]; Homo sapiens, CCRF-CEM
  IC50: > 100 µM
